Pyk2 oligo antag = antagonists of Pyk2 self-association, primary screen, Q293 cells, FERM NanoBiT luminescence, HTS. Protein-tyrosine kinase 2-beta (Homo sapiens), Q14289. active compounds read low. actives 0.83% (n = 99,000). z-score (the deposit names both 25 µM and 10 µM). AID 1347419, 2020;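 active = Z-score of -3 or lower, scaled per plate to the spread of control and sample wells; inactive = z-score above -3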;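 also: negative z-score means lost luminescence so less FERM oligomerization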
Target sequence (Q14289 whole entry, looked up): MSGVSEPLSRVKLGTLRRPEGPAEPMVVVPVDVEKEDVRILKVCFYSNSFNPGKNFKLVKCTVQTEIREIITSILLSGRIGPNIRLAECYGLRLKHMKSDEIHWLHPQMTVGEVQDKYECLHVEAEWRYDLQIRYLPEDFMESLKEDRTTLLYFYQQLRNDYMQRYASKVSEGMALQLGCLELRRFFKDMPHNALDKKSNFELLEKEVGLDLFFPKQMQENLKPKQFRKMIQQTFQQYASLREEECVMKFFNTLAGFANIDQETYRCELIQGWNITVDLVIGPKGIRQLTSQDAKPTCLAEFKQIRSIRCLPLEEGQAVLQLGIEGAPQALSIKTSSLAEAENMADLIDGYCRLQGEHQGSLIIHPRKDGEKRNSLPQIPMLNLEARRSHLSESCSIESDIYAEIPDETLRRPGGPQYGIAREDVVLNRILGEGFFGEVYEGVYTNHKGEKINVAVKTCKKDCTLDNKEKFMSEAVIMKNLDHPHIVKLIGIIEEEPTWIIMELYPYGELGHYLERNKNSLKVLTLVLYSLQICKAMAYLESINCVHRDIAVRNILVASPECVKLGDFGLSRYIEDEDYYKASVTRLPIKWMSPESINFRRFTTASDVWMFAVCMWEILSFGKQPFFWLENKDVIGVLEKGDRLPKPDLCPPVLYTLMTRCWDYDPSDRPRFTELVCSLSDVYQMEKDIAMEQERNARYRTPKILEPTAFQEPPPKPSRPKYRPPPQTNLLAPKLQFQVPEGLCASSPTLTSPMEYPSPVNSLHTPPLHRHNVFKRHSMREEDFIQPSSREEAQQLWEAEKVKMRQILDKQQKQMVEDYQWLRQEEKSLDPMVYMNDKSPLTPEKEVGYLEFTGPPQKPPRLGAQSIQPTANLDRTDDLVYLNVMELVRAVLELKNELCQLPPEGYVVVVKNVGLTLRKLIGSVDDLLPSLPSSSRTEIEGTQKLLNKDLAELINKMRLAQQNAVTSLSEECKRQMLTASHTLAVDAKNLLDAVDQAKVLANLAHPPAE
PostGolgi ctrl = growth inhibition of yeast control strain, primary screen, counter-screen for post-Golgi transport modulator project. inhibition, % at 10 µM. actives 5% (n = 98,000). efflux-deficient yeast background strain, growth absorbance A615, 16 h. AID 738, 2007
E coli WT exp = growth inhibitors of wild-type E. coli, primary screen, strain BW25113, expanded library, OD600; OD600 absorbance; growth inhibition, % at 100 µM; actives 0.15% (n = 98,000); AID 710, 2007;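 active = growth inhibition above about 50% at one test dose, limit read from the data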;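 also: growth measured after 20 h incubation at 37 °C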
tolC growth inh = growth inhibitors of E. coli tolC mutant, primary screen, strain BW25113 ΔtolC::kan, 384-well; OD615; growth inhibition, % at 10 µM (by protocol); actives 2.2% (n = 65,000);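 active = growth inhibition at or above a cutoff equal to the mean over every tested compound plus 3 SD, cut at about 60% in these data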;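 also: growth measured after 20 h incubation at 37 °C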
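Test system: tolC-deleted E. coli BW25113; medium: LB with kanamycin 50 µg/mL; compound: single-point testing at 10 µM; incubation: 20 h compound exposure of bacteria at 37 °C; signal: OD at 615 nm; evaluation: growth inhibition in percent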
PostGolgi yeast = phenotypic screen on post-Golgi transport, primary screen. post-Golgi transport phenotypic cell assay. inhibition, % at 10 µM. actives 0.9% (n = 98,000). AID 739, 2007;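 also: yeast cells grown in 1536-well plates; yeast grown about 18 h at 30C before absorbance read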
Candida biofilm = clotrimazole potentiators killing Candida biofilms, primary screen, with clotrimazole, Alamar Blue | C. albicans biofilm + clotrimazole | inhibition, % at 6 µM | actives 0.14% (n = 85,000) | AID 834, 2007;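 active = inhibition above 20%; inactive = inhibition below 20%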;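 also: preformed 24 hr biofilms exposed to compound for 48 hr; 0% = biofilm without compound and 100% = blank killed by clotrimazole plus chlorhexidine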
* = called active by the depositor. This is a sample that favours compounds with a hit; in the whole collection about 6.5% have one here. Rule as the data show it, unless noted: active = inhibition above about 30%; inactive = the rest.

Results for CC12CC(c3ccccc3O1)N(C(=O)c1ccco1)C(=S)N2c1ccc(F)cc1 (stereo not drawn) ?
Pyk2 oligo antag: -0.4; PostGolgi ctrl: 23; E coli WT exp: 3; PostGolgi yeast: -7; Candida biofilm: 3

Results for C=CCNC(=O)C1CC(=O)N(c2ccc(OCC(=O)NCc3ccccc3)cc2)C1 (stereo not drawn) ?
Pyk2 oligo antag: 0.41; PostGolgi ctrl: 1; E coli WT exp: 3; tolC growth inh: -13; PostGolgi yeast: -2; Candida biofilm: 5

Results for CCC(OC(=O)C(NC(=O)c1ccccc1)c1ccccc1)C(=O)Nc1cc(C)on1 (stereo not drawn) ?
Pyk2 oligo antag: -0.62; PostGolgi ctrl: -6; E coli WT exp: 4; tolC growth inh: 2; PostGolgi yeast: 42*; Candida biofilm: 2

What do the screens show for `COc1cc(N/C=C(\C(C)=O)c2ccccc2)cc(OC)c1`?
Pyk2 oligo antag: -0.66; PostGolgi ctrl: 12; E coli WT exp: -6; PostGolgi yeast: -4

How did NC(=O)c1c(NC(=O)c2ccccc2)sc2c1CCc1ccccc1-2 do in these assays?
Pyk2 oligo antag: -2.7; PostGolgi ctrl: 4; E coli WT exp: 1; PostGolgi yeast: -1; Candida biofilm: 4

How did COC(=O)[C@H]1CCCN1C(=O)Nc1cccc(Oc2c(F)c(F)c(F)c(F)c2F)c1 do in these assays?
Pyk2 oligo antag: 1.9; PostGolgi ctrl: -7; E coli WT exp: 1; tolC growth inh: 2; PostGolgi yeast: 6; Candida biofilm: 9

What do the screens show for `CCn1cc(Br)c(C(=O)Nc2ccc(C(=O)OC(C)C)cc2)n1`?
Pyk2 oligo antag: -1.2; PostGolgi ctrl: -9; E coli WT exp: 2; tolC growth inh: 67*; PostGolgi yeast: 4; Candida biofilm: 5

Results for CCOC(=O)c1c(C)sc2c1N(C(=O)CN1CCOCC1)c1cc(Cl)ccc1S2 ?
Pyk2 oligo antag: -0.89; PostGolgi ctrl: 54*; E coli WT exp: -10; PostGolgi yeast: -9; Candida biofilm: 6

What do the screens show for `C=CCn1c(N)c(C(=O)Nc2cccc(C)c2)c2nc3ccccc3nc21`?
Pyk2 oligo antag: -1.4; PostGolgi ctrl: 35*; E coli WT exp: 0; PostGolgi yeast: 23

How did Cc1cc(NC(=O)CSc2ncn(-c3ccccc3)n2)no1 do in these assays?
Pyk2 oligo antag: 0.57; PostGolgi ctrl: 33*; E coli WT exp: -2; tolC growth inh: 0; PostGolgi yeast: 8; Candida biofilm: -2

What do the screens show for `CCCn1c(-c2cccnc2Cl)nc2cc(Cl)c(Cl)cc21`?
Pyk2 oligo antag: -3.7*; PostGolgi ctrl: 43*; E coli WT exp: 1; PostGolgi yeast: -14

Results for Oc1ccc(Br)cc1-c1nc2cnccn2c1NC1CCCC1 ?
Pyk2 oligo antag: -0.48; PostGolgi ctrl: 63*; E coli WT exp: -7; tolC growth inh: 97*; PostGolgi yeast: 6; Candida biofilm: 7

What do the screens show for `Cc1ccc(CN(CC(=O)NCCc2ccccc2)C(=O)CCCC(=O)Nc2cc(C)on2)cc1`?
Pyk2 oligo antag: -2.6; PostGolgi ctrl: 3; E coli WT exp: 3; tolC growth inh: 11; PostGolgi yeast: 9; Candida biofilm: 5

How did COc1ccc(Cl)cc1S(=O)(=O)N1CCN(Cc2ccc3c(c2)OCO3)CC1 do in these assays?
Pyk2 oligo antag: -0.59; PostGolgi ctrl: 15; E coli WT exp: -9; tolC growth inh: 14; PostGolgi yeast: -4; Candida biofilm: 7

What do the screens show for `Fc1ccc(COc2ccc(Br)cc2CNCc2ccncc2)cc1`?
Pyk2 oligo antag: -0.7; PostGolgi ctrl: 94*; E coli WT exp: 27; PostGolgi yeast: 103*

What do the screens show for `C=CCn1c(SCC(=O)Nc2sccc2C(N)=O)nc2sc(CC)cc2c1=O`?
Pyk2 oligo antag: -3.5*; PostGolgi ctrl: 18; E coli WT exp: -9; PostGolgi yeast: 4; Candida biofilm: 3

How did N#C/C(=C\c1ccc[nH]1)Sc1nc2ccccc2s1 do in these assays?
Pyk2 oligo antag: -2.6; PostGolgi ctrl: 16; E coli WT exp: 12; tolC growth inh: 100*; PostGolgi yeast: 11; Candida biofilm: 2

Results for N#Cc1c2n(c3c(=O)n(Cc4ccc(Cl)cc4)cnc13)CCCCC2 ?
Pyk2 oligo antag: -3.2*; PostGolgi ctrl: 58*; E coli WT exp: -14; tolC growth inh: 25; PostGolgi yeast: -11; Candida biofilm: -3

What do the screens show for `CC[n+]1c(P(=O)([O-])c2ccccc2)[nH]c2ccccc21`?
Pyk2 oligo antag: -0.09; PostGolgi ctrl: -2; E coli WT exp: -3; PostGolgi yeast: 1; Candida biofilm: 3

How did Cc1cc(C)nc(SCC(=O)Nn2cnnc2)n1 do in these assays?
Pyk2 oligo antag: 0.48; PostGolgi ctrl: 11; E coli WT exp: -3; tolC growth inh: -11; PostGolgi yeast: -4; Candida biofilm: 5

Results for CCCOc1ccc2oc(=O)c3c(c2c1)CCCN3C(=O)CN1CCc2ccccc2C1 ?
Pyk2 oligo antag: 1.4; PostGolgi ctrl: 15; E coli WT exp: -2; tolC growth inh: 77*; PostGolgi yeast: 0; Candida biofilm: 9

What do the screens show for `COC(=O)c1ccc(C(c2c(N)n(CC(C)C)c(=O)[nH]c2=O)N2CCN(c3ccccc3)CC2)cc1` (stereo not drawn)?
Pyk2 oligo antag: -0.59; PostGolgi ctrl: 35*; E coli WT exp: -6; tolC growth inh: 3; PostGolgi yeast: -17; Candida biofilm: 9

How did CCC(=O)NC(=S)Nc1cccc(Cl)c1N1CCCCC1 do in these assays?
Pyk2 oligo antag: -0.35; PostGolgi ctrl: 45*; E coli WT exp: -5; PostGolgi yeast: 2

How did COc1ccc(-c2cc3nc(C)c(CCC(=O)N4CCCCC4)c(C)n3n2)c(OC)c1 do in these assays?
tolC growth inh: -11

What do the screens show for `CC(C)C(NS(=O)(=O)c1cccs1)C(=O)N1CCc2ccccc2C1` (stereo not drawn)?
Pyk2 oligo antag: -0.64; PostGolgi ctrl: 2; E coli WT exp: 3; tolC growth inh: 0; PostGolgi yeast: 4; Candida biofilm: 10

How did O=C(NCc1ccc(N2CCCC2=O)cc1)Nc1cccc(Cl)c1 do in these assays?
Pyk2 oligo antag: 0.16; PostGolgi ctrl: -5; E coli WT exp: -7; tolC growth inh: 9; PostGolgi yeast: 2; Candida biofilm: 8

How did COc1ccc(C2(O)CC3CCC(C2)N3c2nc(C)cc(C)c2C#N)cc1 (stereo not drawn) do in these assays?
Pyk2 oligo antag: -3*; PostGolgi ctrl: 12; E coli WT exp: -11; tolC growth inh: 85*; PostGolgi yeast: 2; Candida biofilm: 3

Screening data (PubChem BioAssay)
